Assay results pooled from the literature.
Compare with care: the assays were run in different laboratories. pEC50, pIC50: −log10 of the molar value.
Organism: Plasmodium falciparum
Observed: parasite growth
Notes: blood stage

Structure (SMILES)	technique	strain	time	endpoint	result
COc1cc(/C=C/C(=O)C(=Cc2ccccc2)C(=O)/C=C/c2ccc(O)c(OC)c2)ccc1O		3D7		pEC50	5.42
Cc1ccc(Oc2ccc(NC(=O)C(C)(C)Nc3ccccc3N3CCCC3=O)cc2)cc1		3D7	72 h	pEC50	< 5.00
Cc1[nH]c(/C=C2\N=C(c3ccc[nH]3)C=C2OCc2ccccc2)cc1Cc1ccc(Cl)cc1	SYBR Green	D6	72 h	pIC50	8.00
COc1cc(/C=C/C(=O)C(=Cc2ccc([N+](=O)[O-])cc2)C(=O)/C=C/c2ccc(O)c(OC)c2)ccc1O		3D7		pEC50	5.56
Cc1[nH]c(/C=C2\N=C(c3ccc[nH]3)C=C2OC(C)C)cc1Cc1ccc(Cl)cc1	SYBR Green	D6	72 h	pIC50	8.43
CC(=O)[C@@]1(O)[C@H](O)C[C@H]2[C@@H]3CCC4=CC(=O)CC[C@]4(C)[C@H]3CC[C@@]21C	SYBR Green	3D7		pIC50	6.85
Cc1[nH]c(/C=C2\N=C(c3ccc[nH]3)C3=C2OCCO3)cc1Cc1ccc(Cl)cc1	SYBR Green	D6	72 h	pIC50	7.84
COc1cc(/C=C2\CC/C(=C\c3ccc(O)c(OC)c3)C2=O)ccc1O		3D7		pEC50	6.60
COC1=CC(c2ccc[nH]2)=N/C1=C\c1[nH]c(C(=O)O)cc1Cc1ccc(Cl)cc1	SYBR Green	D6	72 h	pIC50	< 5.60
Cc1nnc(-c2ccc3ccn(CC(=O)Nc4ccccn4)c3c2)o1		3D7	72 h	pEC50	5.32 to 5.37
CCN(CC)CCOc1ccc2c(c1)C(=O)c1cc(OCCN(CC)CC)ccc1-2	SYBR Green	3D7		pIC50	5.81
N#Cc1ccc(Oc2ccc(NC(=O)CNc3ccccc3N3CCCC3=O)cc2)cc1		3D7	72 h	pEC50	5.85
COc1cc(/C=C/C(=O)/C=C/c2ccc(O)c(OC)c2)ccc1O		3D7		pEC50	6.82
COC1=CC(c2ccc[nH]2)=N/C1=C\c1[nH]c(C)cc1Cc1ccc(OC(F)(F)F)cc1	SYBR Green	D6	72 h	pIC50	8.61
Cc1ccc(N(C)c2ccc(NC(=O)CN(C)c3cc(F)ccc3N3CCCC3=O)cc2)cc1		3D7	72 h	pEC50	7.47
Cc1ccc(N(CC2=NCCN2)c2cccc(O)c2)cc1	SYBR Green	3D7		pIC50	5.75
COc1cc(/C=C/c2cc(/C=C/c3ccc(O)c(OC)c3)n(-c3ccc(Cl)cc3Cl)n2)ccc1O		3D7		pEC50	5.48
Cc1ccc(N(C)c2ccc(NC(=O)CN(C)c3ccccc3N3CCCC3=O)c(F)c2)cc1		3D7	72 h	pEC50	8.52
C[C@H]1Cc2c([nH]c3cc(Cl)c(F)cc23)[C@@]2(N1)C(=O)Nc1ccc(Cl)cc12		3D7	72 h	pEC50	9.15
COc1ccnn1-c1ccccc1NCC(=O)Nc1ccc(Oc2ccc(C)cc2)cc1		3D7	72 h	pEC50	< 5.00
CO[C@H]1C[C@H](O[C@@H]2/C(C)=C/C[C@@H]3C[C@@H](C[C@]4(CC[C@H](C)[C@@H](C5CCCCC5)O4)O3)OC(=O)[C@@H]3C=C(C)/C(=N/O)[C@H]4OC/C(=C\C=C\[C@@H]2C)[C@]43O)O[C@@H](C)[C@@H]1O		NF54		pIC50	6.16
CCC1=C(CC)/C(=C/c2cc(Cc3ccc(Cl)cc3)c(C)[nH]2)N=C1c1ccc[nH]1	SYBR Green	D6	72 h	pIC50	6.46
Cc1cc2ccc(-c3cnn(C)c3)cc2n1CC(=O)Nc1ccccc1Cl		3D7	72 h	pEC50	6.22
CCOC1=CC(c2ccc[nH]2)=N/C1=C\c1cc(Cc2ccc(OC(F)(F)F)cc2)c(C)[nH]1	SYBR Green	D6	72 h	pIC50	8.16
CCCN(c1ccc(C)cc1)c1ccc(NC(=O)CN(C)c2ccccc2N2CCCC2=O)cc1		3D7	72 h	pEC50	8.00
CC(C(=O)Nc1ccccc1Cl)n1ccc2ccc(-c3cnn(C)c3)cc21 (stereo not drawn)		3D7	72 h	pEC50	5.95
CCN(c1ccc(C)cc1)c1ccc(NC(=O)CN(C)c2ccccc2N2CCCC2=O)cn1		3D7	72 h	pEC50	8.40
COC1=CC(c2ccc[nH]2)=N/C1=C\c1[nH]c(-c2ccccc2)cc1-c1ccccc1	SYBR Green	D6	72 h	pIC50	7.78
Cc1ccc(N(C)c2ccc(NC(=O)CN(C)c3ccccc3N3CCCC3=O)cn2)cc1		3D7	72 h	pEC50	7.89
COc1cc(C=C(C(=O)/C=C/c2ccc(O)c(OC)c2)C(=O)/C=C/c2ccc(O)c(OC)c2)ccc1O		3D7		pEC50	5.75
